# pIC50: −log10 of the molar value.
# How the values were obtained:
# [1] = biological target: CDK4/Cyclin D3 (Homo sapiens) (UniProt P11802+P30281); assay: Inhibition of recombinant full length human CDK4/Cyclin D3 using Rb-fragmen as substrate at 1 uM incubated for 40 mins by [gamma-33P]-ATP based radiometric assay relative to control; assay type: protein-complex assay
# In short: (§1)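 Kinase panel profiling at 1 μM performed by Eurofins KinaseProfiler; percent inhibition reported as mean of two independent experiments.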
# [2] = biological target: Vascular endothelial growth factor receptor 2 (Homo sapiens, UniProt P35968); assay: Inhibition of recombinant human VEGFR2 (790 to end residues) using myelin ba as substrate at 1 uM incubated for 40 mins by [gamma-33P]-ATP based radiometric assay relative to control; in short: as §1
# T47D = assay: Antiproliferative activity against human T47D cells assessed as reduction in cell viability measured after 72 hrs by CCK8 assay; assay type: functional, cell-based
# In short: (§2)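 Cells were seeded at 3×10³ cells/well and exposed to a range of concentrations or vehicle for 72 h. Viability was read by CCK-8 at 450 nm, with DMSO as blank and five replicates per sample. IC50 was calculated from the dose-response.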
# HeLa = assay: Antiproliferative activity against human HeLa cells assessed as reduction in cell viability measured after 72 hrs by CCK8 assay; assay type: functional, cell-based; in short: as §2
# Vascular endothelial growth factor receptor 2, sequence (P35968 whole entry): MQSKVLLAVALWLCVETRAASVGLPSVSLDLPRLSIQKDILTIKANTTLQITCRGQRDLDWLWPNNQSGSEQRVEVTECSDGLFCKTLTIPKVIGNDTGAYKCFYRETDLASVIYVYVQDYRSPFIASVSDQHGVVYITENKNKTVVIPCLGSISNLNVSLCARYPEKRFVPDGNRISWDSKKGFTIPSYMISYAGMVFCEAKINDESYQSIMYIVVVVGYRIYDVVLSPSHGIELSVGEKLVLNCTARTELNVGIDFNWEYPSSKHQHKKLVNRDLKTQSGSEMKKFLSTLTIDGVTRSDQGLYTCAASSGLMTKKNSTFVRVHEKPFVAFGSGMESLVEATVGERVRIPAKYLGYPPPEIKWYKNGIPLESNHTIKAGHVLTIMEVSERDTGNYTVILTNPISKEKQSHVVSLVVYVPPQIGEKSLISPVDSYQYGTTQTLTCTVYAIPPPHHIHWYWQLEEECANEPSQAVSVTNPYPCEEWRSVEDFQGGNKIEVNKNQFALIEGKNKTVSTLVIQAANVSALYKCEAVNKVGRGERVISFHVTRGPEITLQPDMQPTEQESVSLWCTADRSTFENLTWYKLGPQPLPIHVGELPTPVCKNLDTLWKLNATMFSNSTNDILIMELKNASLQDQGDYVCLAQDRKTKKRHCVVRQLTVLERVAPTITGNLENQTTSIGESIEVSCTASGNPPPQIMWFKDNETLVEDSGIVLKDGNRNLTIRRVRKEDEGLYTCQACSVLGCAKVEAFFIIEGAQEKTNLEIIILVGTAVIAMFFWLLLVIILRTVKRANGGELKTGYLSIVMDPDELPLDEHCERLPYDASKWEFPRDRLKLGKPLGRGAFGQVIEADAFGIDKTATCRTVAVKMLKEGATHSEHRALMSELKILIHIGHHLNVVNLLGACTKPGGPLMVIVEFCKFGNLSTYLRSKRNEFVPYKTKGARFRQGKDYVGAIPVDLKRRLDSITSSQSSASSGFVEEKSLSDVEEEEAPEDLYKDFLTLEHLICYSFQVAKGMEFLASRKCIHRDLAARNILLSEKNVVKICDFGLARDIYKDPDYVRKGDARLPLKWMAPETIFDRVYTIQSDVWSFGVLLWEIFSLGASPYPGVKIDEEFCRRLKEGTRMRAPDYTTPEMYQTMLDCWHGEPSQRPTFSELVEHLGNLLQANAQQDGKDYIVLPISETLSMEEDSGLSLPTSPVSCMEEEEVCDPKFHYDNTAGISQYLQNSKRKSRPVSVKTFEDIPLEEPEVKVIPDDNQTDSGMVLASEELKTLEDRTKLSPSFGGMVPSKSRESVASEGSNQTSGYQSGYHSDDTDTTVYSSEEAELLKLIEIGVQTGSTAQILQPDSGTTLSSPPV
inhibition [1] [%],inhibition [2] [%],pIC50 (T47D),pIC50 (HeLa),SMILES
13,46,–,–,CC(C)n1nnc2ccc(-c3nc(Nc4ccc(NC(=O)C5(C(=O)Nc6cccc(C(F)(F)F)c6)CC5)cc4)ncc3F)cc21
74,90,–,–,Cc1nc2c(F)cc(-c3nc(Nc4ccc(NC(=O)C5(C(=O)Nc6cccc(Cl)c6)CC5)cc4)ncc3F)cc2n1C(C)C
81,78,–,–,Cc1ccc(NC(=O)C2(C(=O)Nc3ccc(Nc4ncc(F)c(-c5ccc6nnn(C(C)C)c6c5)n4)cc3)CC2)cc1
79,69,–,–,CC(C)n1nnc2ccc(-c3nc(Nc4ccc(NC(=O)C5(C(=O)Nc6cccc(F)c6)CC5)cc4)ncc3F)cc21
21,59,–,–,CC(C)n1nnc2ccc(-c3nc(Nc4ccc(NC(=O)C5(C(=O)Nc6ccc(Cl)cc6)CC5)cc4)ncc3F)cc21
50,60,–,–,CC(C)n1nnc2ccc(-c3nc(Nc4ccc(NC(=O)C5(C(=O)Nc6cccc(Cl)c6)CC5)cc4)ncc3F)cc21
96,90,7.53,6.98,Cc1nc2c(F)cc(-c3nc(Nc4ccc(NC(=O)C5(C(=O)Nc6cccc(F)c6)CC5)cc4)ncc3F)cc2n1C(C)C
34,68,–,–,Cc1nc2c(F)cc(-c3nc(Nc4ccc(NC(=O)C5(C(=O)Nc6ccc(Cl)c(C(F)(F)F)c6)CC5)cc4)ncc3F)cc2n1C(C)C
37,74,–,–,Cc1nc2c(F)cc(-c3nc(Nc4ccc(CNC(=O)C5(C(=O)Nc6ccc(C(F)(F)F)cc6)CC5)cc4)ncc3F)cc2n1C(C)C
98,91,7.59,6.72,Cc1nc2c(F)cc(-c3nc(Nc4ccc(NC(=O)C5(C(=O)Nc6ccc(F)cc6)CC5)cc4)ncc3F)cc2n1C(C)C
90,91,6.92,6.22,Cc1nc2c(F)cc(-c3nc(Nc4ccc(NC(=O)C5(C(=O)Nc6ccc(Br)cc6)CC5)cc4)ncc3F)cc2n1C(C)C
69,84,–,–,CC(C)n1nnc2ccc(-c3nc(Nc4ccc(NC(=O)C5(C(=O)Nc6ccc(F)cc6)CC5)cc4)ncc3F)cc21
88,91,–,–,Cc1nc2c(F)cc(-c3nc(Nc4ccc(CNC(=O)C5(C(=O)Nc6ccc(Cl)cc6)CC5)cc4)ncc3F)cc2n1C(C)C
24,52,–,–,CC(C)n1nnc2ccc(-c3nc(Nc4ccc(NC(=O)C5(C(=O)Nc6ccc(Br)cc6)CC5)cc4)ncc3F)cc21
34,55,–,–,CC(C)n1nnc2ccc(-c3nc(Nc4ccc(NC(=O)C5(C(=O)Nc6cccc(Br)c6)CC5)cc4)ncc3F)cc21
93,90,6.96,6.48,Cc1nc2c(F)cc(-c3nc(Nc4ccc(CNC(=O)C5(C(=O)Nc6ccc(Br)cc6)CC5)cc4)ncc3F)cc2n1C(C)C
76,74,–,–,Cc1nc2c(F)cc(-c3nc(Nc4ccc(NC(=O)C5(C(=O)Nc6ccc(Cl)cc6)CC5)cc4)ncc3F)cc2n1C(C)C
83,90,–,–,Cc1nc2c(F)cc(-c3nc(Nc4ccc(NC(=O)C5(C(=O)Nc6cccc(Br)c6)CC5)cc4)ncc3F)cc2n1C(C)C
75,73,–,–,Cc1cccc(NC(=O)C2(C(=O)Nc3ccc(Nc4ncc(F)c(-c5ccc6nnn(C(C)C)c6c5)n4)cc3)CC2)c1
–,0,–,–,CN(C)C(=O)c1cc2cnc(Nc3ccc(NC(=O)C4(C(=O)Nc5ccc(F)cc5)CC4)cc3)nc2n1C1CCCC1
74,80,–,–,Cc1nc2c(F)cc(-c3nc(Nc4ccc(NC(=O)C5(C(=O)Nc6ccc(C(F)(F)F)cc6)CC5)cc4)ncc3F)cc2n1C(C)C
31,56,–,–,CC(C)n1nnc2ccc(-c3nc(Nc4ccc(NC(=O)C5(C(=O)Nc6ccc(C(F)(F)F)cc6)CC5)cc4)ncc3F)cc21
97,95,6.69,6.75,Cc1cccc(NC(=O)C2(C(=O)Nc3ccc(Nc4ncc(F)c(-c5cc(F)c6nc(C)n(C(C)C)c6c5)n4)cc3)CC2)c1
97,95,6.11,6.60,Cc1ccc(NC(=O)C2(C(=O)NCc3ccc(Nc4ncc(F)c(-c5cc(F)c6nc(C)n(C(C)C)c6c5)n4)cc3)CC2)cc1
8,41,–,–,CC(C)n1nnc2ccc(-c3nc(Nc4ccc(NC(=O)C5(C(=O)Nc6ccc(Cl)c(C(F)(F)F)c6)CC5)cc4)ncc3F)cc21
51,57,–,–,Cc1nc2c(F)cc(-c3nc(Nc4ccc(CNC(=O)C5(C(=O)Nc6ccc(Cl)c(C(F)(F)F)c6)CC5)cc4)ncc3F)cc2n1C(C)C
31,80,–,–,Cc1nc2c(F)cc(-c3nc(Nc4ccc(NC(=O)C5(C(=O)Nc6cccc(C(F)(F)F)c6)CC5)cc4)ncc3F)cc2n1C(C)C

# Source: ChEMBL document CHEMBL4406821, “Novel dual inhibitors targeting CDK4 and VEGFR2 synergistically suppressed cancer progression and angiogenesis” (Eur J Med Chem, 2019)
